Measured values taken from ChEMBL document CHEMBL2029242 (J Med Chem, 2012).

Assays:
A-375 = assay: Cytotoxicity against human A375 cells expressing BRAF V600E mutant after 72 hrs by cell titer blue assay; type: functional, cell-based; conditions: A-375, 72 h
How it was run: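 Cells were grown in ATCC-recommended media and kept overnight in 0.5% serum. They were then exposed to compound for 72 h, and Cell Titer Blue was added for 3 h. EC50 came from fluorometric concentration−response curves, run in duplicate and repeated at least once.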

[1] = target: T1, Serine/threonine-protein kinase B-raf (Homo sapiens, UniProt P15056, V600E)
[2] = target: T1, Serine/threonine-protein kinase B-raf; remark: listed apart in the source
[3] = AUC (infinity) in Sprague-Dawley rat at 10 mg/kg, po; type: ADME, organism-based; set-up: time infinity, dose 10 mg/kg, route oral; conditions: plasma
How it was run: (§1)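 Single-dose PK. Rats: male Sprague−Dawley, jugular-catheterized, 1 mg/kg iv in 3:1 PEG400/water (n = 2) and 10 mg/kg po in Pharmatek #6 (n = 3). Female athymic nude mice: 100 mg/kg po in Pharmatek #6 (n = 3). Beagle dogs and male cynomolgus monkeys (n = 3): crossover, 1 mg/kg iv and 10 mg/kg po in 22% HPβCD, overnight fast. Plasma LC-MS/MS to 24 h; noncompartmental parameters, mean ± SD.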

[4] = Cmax in Sprague-Dawley rat at 10 mg/kg, po; type: ADME, organism-based; set-up: dose 10 mg/kg, route oral; conditions: in vivo; how it was run: as §1
[5] = Tmax in Sprague-Dawley rat at 10 mg/kg, po; type: ADME, organism-based; set-up: dose 10 mg/kg, route oral; conditions: in vivo
How it was run: (§2)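 Male Sprague-Dawley rats (250–350 g, jugular-catheterized) received a single dose either iv at 1 mg/kg in 3:1 PEG400/water (n = 2) or po at 10 mg/kg in Pharmatek #6 (n = 3). Plasma was sampled at 5 min (iv only), 15 and 30 min, and 1, 2, 4, 6 and 24 h. Samples were analyzed by LC-MS/MS after acetonitrile precipitation. Parameters came from noncompartmental linear-trapezoidal analysis of individual animals.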

[6] = Clearance in Sprague-Dawley rat at 1 mg/kg, iv and 10 mg/kg, po; type: ADME, organism-based; conditions: in vivo; how it was run: as §1
[7] = Volume of distribution in Sprague-Dawley rat at 1 mg/kg, iv and 10 mg/kg, po; type: ADME, organism-based; conditions: in vivo; how it was run: as §2
[8] = Terminal half life in Sprague-Dawley rat at 1 mg/kg, iv and 10 mg/kg, po; type: ADME, organism-based; conditions: in vivo, read-out: beta t1/2 (converted); how it was run: as §2
[9] = Oral bioavailability in Sprague-Dawley rat at 10 mg/kg; type: ADME, organism-based; conditions: in vivo; how it was run: as §2
[10] = Stability in rat liver microsomes assessed as compound remaining at 1 uM after 60 mins; type: ADME, Microsome; conditions: read-out: Stability
How it was run: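 Pooled liver microsomes (0.5 mg/mL) were premixed with 0.1 M phosphate buffer pH 7.4, 6.5 mM MgCl2 and test compound (1 μM final, 0.2% DMSO). NADPH (1 mM) started the reaction at 37 °C, in duplicate. Minus-NADPH and testosterone controls were included. Aliquots were taken at 0, 5, 15, 30 and 60 min and quenched in acetonitrile containing internal standard.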

T1 sequence (P15056 2-766 V600E limits assumed): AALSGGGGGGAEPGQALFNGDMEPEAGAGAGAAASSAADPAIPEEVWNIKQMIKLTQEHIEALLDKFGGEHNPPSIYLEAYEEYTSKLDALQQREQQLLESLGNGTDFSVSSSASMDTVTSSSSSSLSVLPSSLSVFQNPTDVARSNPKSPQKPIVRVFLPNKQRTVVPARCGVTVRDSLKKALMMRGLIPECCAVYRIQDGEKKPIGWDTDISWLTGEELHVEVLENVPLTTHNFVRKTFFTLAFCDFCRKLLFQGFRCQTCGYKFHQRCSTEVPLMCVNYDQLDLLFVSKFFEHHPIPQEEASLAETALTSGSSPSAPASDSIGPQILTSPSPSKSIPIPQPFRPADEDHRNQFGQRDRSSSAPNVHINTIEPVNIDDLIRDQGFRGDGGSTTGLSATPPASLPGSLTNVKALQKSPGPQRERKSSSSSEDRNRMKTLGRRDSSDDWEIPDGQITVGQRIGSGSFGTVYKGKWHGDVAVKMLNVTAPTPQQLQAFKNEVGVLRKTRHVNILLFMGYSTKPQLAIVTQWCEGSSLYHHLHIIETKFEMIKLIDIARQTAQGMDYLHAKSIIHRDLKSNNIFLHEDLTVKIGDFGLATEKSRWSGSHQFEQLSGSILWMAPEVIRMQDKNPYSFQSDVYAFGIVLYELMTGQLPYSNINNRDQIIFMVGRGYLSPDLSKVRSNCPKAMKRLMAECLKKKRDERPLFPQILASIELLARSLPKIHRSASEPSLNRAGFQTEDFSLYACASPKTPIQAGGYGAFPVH

Row | SMILES | Kd [1] | IC50 [2] | AUC(0-inf) [3] | Cmax [4] | Tmax [5] | clearance [6] | Vd [7] | half-life [8] | bioavailability [9] | remaining at 1 h, 1 µM [10] | IC50 (A-375)
1 | COc1cc2ncnc(Oc3cccc(NC(=O)Nc4cc(C)on4)c3)c2cc1OC | 678 nM | > 15000 nM | – | – | – | – | – | – | – | – | > 15000 nM
2 | COc1cc2ncnc(Oc3cccc(NC(=O)Nc4cc(C(C)(C)C(F)(F)F)no4)c3)c2cc1OC | 66 nM | 174 nM | 40.7 µM·h | 4.7 µM | 1.7 h | – | – | – | – | – | 549 nM
3 | COc1cc2ncnc(Oc3cccc(NC(=O)Nc4cc(C(C)(C)C)nn4C)c3)c2cc1OC | 87 nM | 336 nM | – | – | – | – | – | – | – | – | 4270 nM
4 | COc1cc2ncnc(Oc3cccc(NC(=O)Nc4cc(C(C)(C)C#N)no4)c3)c2cc1OC | 48 nM | 332 nM | – | – | – | – | – | – | – | – | 6160 nM
5 | COc1cc2ncnc(Oc3cccc(NC(=O)Nc4cc(C5CCCC5)no4)c3)c2cc1OC | 122 nM | 1130 nM | – | – | – | – | – | – | – | – | 4380 nM
6 | COc1cc2ncnc(Oc3cccc(NC(=O)Nc4cc(C(C)(C)C)nn4C(C)C)c3)c2cc1OC | 85 nM | 505 nM | – | – | – | – | – | – | – | – | 543 nM
7 | COc1cc2ncnc(Oc3cccc(NC(=O)Nc4cc(C(C)(C)F)on4)c3)c2cc1OC | 29 nM | 276 nM | 127 µM·h | 21.1 µM | 2 h | 2.9 mL/min/kg | 0.5 L/kg | 3.5 h | 100% | 92% | 493 nM
8 | COc1cc2ncnc(Sc3cccc(NC(=O)Nc4cc(C5(C(F)(F)F)CC5)on4)c3)c2cc1OC | 31 nM | 469 nM | – | – | – | – | – | – | – | – | 222 nM
9 | COc1cc2ncnc(Oc3cccc(NC(=O)Nc4cc(C(C)(C)C)no4)c3)c2cc1OC | – | – | 1.9 µM·h | 0.7 µM | 0.8 h | 9.8 mL/min/kg | 1 L/kg | 8.2 h | 6% | 51% | –
10 | COc1cc2ncnc(Oc3cccc(NC(=O)Nc4cc(C(C)(C)C)nn4-c4ccccc4)c3)c2cc1OC | 295 nM | 21 nM | 25.9 µM·h | 6.7 µM | 1.3 h | 3.1 mL/min/kg | 0.3 L/kg | 4.2 h | 33% | – | –
11 | COc1cc2ncnc(Oc3cccc(NC(=O)Nc4cc(C(C)C)on4)c3)c2cc1OC | 19 nM | 355 nM | – | – | – | – | – | – | – | – | 527 nM
12 | COc1cc2ncnc(Sc3cccc(NC(=O)Nc4cc(C(C)(CF)CF)on4)c3)c2cc1OC | 50 nM | 93 nM | – | – | – | – | – | – | – | – | 223 nM
13 | COc1cc2ncnc(Oc3cccc(NC(=O)Nc4cc(C5CCCC5)on4)c3)c2cc1OC | 37 nM | 134 nM | – | – | – | – | – | – | – | – | 488 nM
14 | COc1cc2ncnc(Oc3cccc(NC(=O)Nc4cc(C(C)(C)C(F)(F)F)nn4-c4ccccc4)c3)c2cc1OC | 271 nM | 62 nM | – | – | – | – | – | – | – | – | –
15 | COc1cc2ncnc(Oc3cccc(NC(=O)Nc4ccc(C(C)(C)C)cc4)c3)c2cc1OC | – | – | – | – | – | – | – | – | – | – | 3490 nM
16 | COc1cc2ncnc(Oc3cccc(NC(=O)Nc4cc(C5(C(F)(F)F)CCC5)no4)c3)c2cc1OC | 129 nM | 308 nM | – | – | – | – | – | – | – | – | 2240 nM
17 | COc1cc2ncnc(Oc3cccc(NC(=O)Nc4cccc(C(C)(C)C)c4)c3)c2cc1OC | – | – | – | – | – | – | – | – | – | – | 1770 nM
18 | COc1cc2ncnc(Oc3cccc(NC(=O)Nc4cc(C(C)(C)C)on4)c3)c2cc1OC | – | – | 17 µM·h | 11 µM | 0.8 h | 7.3 mL/min/kg | 0.5 L/kg | 19.2 h | 49% | 46% | 328 nM

Continued by falling Kd [1], values first:

Row | Kd [1] | IC50 [2] | AUC(0-inf) [3] | Cmax [4] | Tmax [5] | clearance [6] | Vd [7] | half-life [8] | bioavailability [9] | remaining at 1 h, 1 µM [10] | SMILES | IC50 (A-375)
19 | 1450 nM | > 15000 nM | – | – | – | – | – | – | – | – | COc1cc2ncnc(Oc3cccc(NC(=O)Nc4cc(-c5ccccc5)no4)c3)c2cc1OC | 7070 nM
20 | 175 nM | 480 nM | – | – | – | – | – | – | – | – | COc1cc2ncnc(Oc3cccc(NC(=O)Nc4cc(C(C)(C)C)nn4Cc4ccccc4)c3)c2cc1OC | 1870 nM
21 | 174 nM | > 1670 nM | – | – | – | – | – | – | – | – | COc1cc2ncnc(Oc3cccc(NC(=O)Nc4cc(C(C)(C)C)nn4C4CCCCC4)c3)c2cc1OC | > 15000 nM
22 | 151 nM | 324 nM | – | – | – | – | – | – | – | – | COCC(C)(C)c1cc(NC(=O)Nc2cccc(Oc3ncnc4cc(OC)c(OC)cc34)c2)no1 | 1550 nM
23 | 136 nM | 956 nM | – | – | – | – | – | – | – | – | COc1cc2ncnc(Oc3cccc(NC(=O)Nc4cc(-c5ccccc5)on4)c3)c2cc1OC | > 15000 nM
24 | 132 nM | 339 nM | – | – | – | – | – | – | – | – | COc1cc2ncnc(Oc3cccc(NC(=O)Nc4cc(C(C)(CF)CF)no4)c3)c2cc1OC | 1980 nM
25 | 101 nM | 681 nM | – | – | – | – | – | – | – | – | COc1cc2ncnc(Oc3cccc(NC(=O)Nc4cc(C(C)(C)C)nn4CC(C)C)c3)c2cc1OC | 1160 nM
26 | 78 nM | 2230 nM | – | – | – | – | – | – | – | – | COc1cc2ncnc(Oc3cccc(NC(=O)Nc4cc(C(F)(F)F)no4)c3)c2cc1OC | 5150 nM
27 | 76 nM | 645 nM | – | – | – | – | – | – | – | – | COc1cc2ncnc(Oc3cccc(NC(=O)Nc4cc(C(C)(F)F)no4)c3)c2cc1OC | 694 nM
28 | 75 nM | 1130 nM | – | – | – | – | – | – | – | – | COc1cc2ncnc(Oc3cccc(NC(=O)Nc4cnn(C(C)(C)C)c4)c3)c2cc1OC | > 15000 nM
29 | 74 nM | 142 nM | – | – | – | – | – | – | – | – | COc1cc2ncnc(Sc3cccc(NC(=O)Nc4cc(C(C)(C)C(F)(F)F)on4)c3)c2cc1OC | > 15000 nM
30 | 49 nM | 649 nM | – | – | – | – | – | – | – | – | COc1cc2ncnc(Oc3cccc(NC(=O)Nc4cc(C(C)(C)CO)on4)c3)c2cc1OC | > 15000 nM
31 | 45 nM | 109 nM | – | – | – | – | – | – | – | – | COc1cc2ncnc(Oc3cccc(NC(=O)Nc4cc(C(C)(CF)CF)on4)c3)c2cc1OC | 145 nM
32 | 44 nM | 155 nM | 42 µM·h | 7.9 µM | 2 h | 4 mL/min/kg | 0.6 L/kg | 4.7 h | 48% | 82% | COc1cc2ncnc(Oc3cccc(NC(=O)Nc4cc(C(C)(C)F)no4)c3)c2cc1OC | 125 nM
33 | 39 nM | 84 nM | – | – | – | – | – | – | – | – | COc1cc2ncnc(Sc3cccc(NC(=O)Nc4cc(C(C)(C)F)no4)c3)c2cc1OC | 1470 nM
34 | 31 nM | 340 nM | – | – | – | – | – | – | – | – | COc1cc2ncnc(Oc3cccc(NC(=O)Nc4cc(C(C)C)no4)c3)c2cc1OC | 2960 nM
35 | 27 nM | 183 nM | – | – | – | – | – | – | – | – | COc1cc2ncnc(Oc3cccc(NC(=O)Nc4cc(C5(C(F)(F)F)CC5)on4)c3)c2cc1OC | 117 nM
